According to ChEMBL document CHEMBL4152306, “Synthesis and biological evaluation of new coumarins bearing 2,4-diaminothiazole-5-carbonyl moiety” (Eur J Med Chem, 2018):
Converted amounts (≈) assume the structure as drawn.

Columns and labels:
[1] = Antioxidant activity assessed as ferric ion reduction by measuring FeSO4 equivalents reducing Fe3+-TPTZ to Fe2+-TPTZ at 5 ug/ml after 25 mins by FRAP assay; type: functional
Outline: (§1)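 FRAP reagent: 10 mM TPTZ in 40 mM HCl, 20 mM FeCl3·6H2O and 300 mM acetate buffer pH 3.6 (1:1:10). 20 µl sample (tested 5 to 100 µg/ml) mixed with 150 µl reagent, incubated 37°C for 25 min, absorbance at 593 nm. Values as µM FeSO4·7H2O equivalents from calibration curve; ascorbic acid as standard.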

[2] = Antioxidant activity assessed as ferric ion reduction by measuring FeSO4 equivalents reducing Fe3+-TPTZ to Fe2+-TPTZ at 10 ug/ml after 25 mins by FRAP assay; type: functional; outline: as §1
[3] = Antioxidant activity assessed as ferric ion reduction by measuring FeSO4 equivalents reducing Fe3+-TPTZ to Fe2+-TPTZ at 20 ug/ml after 25 mins by FRAP assay; type: functional; outline: as §1
[4] = Antioxidant activity assessed as ferric ion reduction by measuring FeSO4 equivalents reducing Fe3+-TPTZ to Fe2+-TPTZ at 40 ug/ml after 25 mins by FRAP assay; type: functional; outline: as §1
[5] = Antioxidant activity assessed as ferric ion reduction by measuring FeSO4 equivalents reducing Fe3+-TPTZ to Fe2+-TPTZ at 80 ug/ml after 25 mins by FRAP assay; type: functional; outline: as §1
[6] = Antioxidant activity assessed as ferric ion reduction by measuring FeSO4 equivalents reducing Fe3+-TPTZ to Fe2+-TPTZ at 100 ug/ml after 25 mins by FRAP assay; type: functional; outline: as §1
[7] = Antioxidant activity assessed as DPPH radical scavenging activity incubated for 30 mins under dark condition by spectrophotometric method; type: functional
Outline: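 Test compounds dissolved in DMSO; 20 µl sample mixed with 250 µl DPPH in methanol (working solution diluted from 0.5 mM methanolic stock to absorbance […] at 517 nm). Kept 30 min at room temperature in dark, absorbance read at 517 nm against compound-free control; ascorbic acid standard. Triplicates; % inhibition from control vs sample absorbance; IC50 reported.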

[8] = test system: MCF7; experiment: Cytotoxicity against human MCF7 cells assessed as inhibition of cell proliferation after 48 hrs by MTT assay; type: functional, cell-based; details: MCF7, 48 h
Outline: (§2)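 Cells seeded at 8 × 10³ per well in complete medium, incubated overnight at 37°C, 5% CO2, then exposed to a range of compound concentrations (DMSO solutions; 0.1% DMSO negative control, etoposide positive control) for 48 h at 37°C. Viability by MTT, absorbance 570 nm. IC50 from dose-response curves, mean ± SE of at least three independent experiments.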

[9] = test system: HepG2; experiment: Cytotoxicity against human HepG2 cells assessed as inhibition of cell proliferation after 48 hrs by MTT assay; type: functional, cell-based; details: HepG2, 48 h; outline: as §2
[10] = test system: SW480; experiment: Cytotoxicity against human SW480 cells assessed as inhibition of cell proliferation after 48 hrs by MTT assay; type: functional, cell-based; details: SW480, 48 h; outline: as §2
[11] = test system: MCF7; experiment: Induction of apoptosis in human MCF7 cells after 48 hrs by Annexin-V-FITC/propidium iodide staining based flow cytometry; type: functional, cell-based
Outline: (§3)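 MCF-7 cells seeded in 6-well plates, incubated overnight at 37 °C, 5% CO2, treated 48 h; untreated cells as negative control, etoposide as standard. Cells trypsinized, PBS-washed twice, pelleted at 1200 rpm, resuspended in 500 µl binding buffer with 5 µl each Annexin V-FITC and PI, 5–15 min at room temperature in dark, then flow cytometry.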

[12] = test system: MCF7; experiment: Induction of apoptosis in human MCF7 cells assessed as live cells at IC50 after 48 hrs by Annexin-V-FITC/propidium iodide staining based flow cytometry (reference value: 70.5%); type: functional; outline: as §3
[13] = test system: MCF7; experiment: Induction of apoptosis in human MCF7 cells assessed as early apoptotic cells at IC50 after 48 hrs by Annexin-V-FITC/propidium iodide staining based flow cytometry (reference value: 8.16%); type: functional; outline: as §3
[14] = test system: MCF7; experiment: Induction of apoptosis in human MCF7 cells assessed as late apoptotic cells at IC50 after 48 hrs by Annexin-V-FITC/propidium iodide staining based flow cytometry (reference value: 15.6%); type: functional; outline: as §3
[15] = test system: MCF7; experiment: Induction of apoptosis in human MCF7 cells assessed as necrotic cells at IC50 after 48 hrs by Annexin-V-FITC/propidium iodide staining based flow cytometry (reference value: 5.79%); type: functional; outline: as §3
[16] = test system: MCF7; experiment: Induction of apoptosis in human MCF7 cells assessed as live cells at 7.5 ug/ml after 48 hrs by Annexin-V-FITC/propidium iodide staining based flow cytometry (reference value: 70.5%); type: functional; outline: as §3
[17] = test system: MCF7; experiment: Induction of apoptosis in human MCF7 cells assessed as early apoptotic cells at 7.5 ug/ml after 48 hrs by Annexin-V-FITC/propidium iodide staining based flow cytometry (reference value: 8.16%); type: functional; outline: as §3
[18] = test system: MCF7; experiment: Induction of apoptosis in human MCF7 cells assessed as late apoptotic cells at 7.5 ug/ml after 48 hrs by Annexin-V-FITC/propidium iodide staining based flow cytometry (reference value: 15.6%); type: functional; outline: as §3
[19] = test system: MCF7; experiment: Induction of apoptosis in human MCF7 cells assessed as necrotic cells at 7.5 ug/ml after 48 hrs by Annexin-V-FITC/propidium iodide staining based flow cytometry (reference value: 5.79%); type: functional; outline: as §3
[20] = test system: MCF7; experiment: Induction of apoptosis in human MCF7 cells assessed as live cells at 11.2 ug/ml after 48 hrs by Annexin-V-FITC/propidium iodide staining based flow cytometry (reference value: 70.5%); type: functional; outline: as §3
[21] = test system: MCF7; experiment: Induction of apoptosis in human MCF7 cells assessed as early apoptotic cells at 11.2 ug/ml after 48 hrs by Annexin-V-FITC/propidium iodide staining based flow cytometry (reference value: 8.16%); type: functional; outline: as §3
[22] = test system: MCF7; experiment: Induction of apoptosis in human MCF7 cells assessed as late apoptotic cells at 11.2 ug/ml after 48 hrs by Annexin-V-FITC/propidium iodide staining based flow cytometry (reference value: 15.6%); type: functional; outline: as §3
[23] = test system: MCF7; experiment: Induction of apoptosis in human MCF7 cells assessed as necrotic cells at 11.2 ug/ml after 48 hrs by Annexin-V-FITC/propidium iodide staining based flow cytometry (reference value: 5.79%); type: functional; outline: as §3
[24] = test system: MCF7; experiment: Cell cycle arrest in human MCF7 cells assessed as accumulation at G2 phase at 7.5 ug/ml after 48 hrs by propidium iodide staining based flow cytometry (reference value: 13.24%); type: functional
[25] = test system: MCF7; experiment: Cell cycle arrest in human MCF7 cells assessed as accumulation at S phase at 7.5 ug/ml after 48 hrs by propidium iodide staining based flow cytometry (reference value: 26.04%); type: functional
[26] = test system: MCF7; experiment: Cell cycle arrest in human MCF7 cells assessed as accumulation at G1 phase at 7.5 ug/ml after 48 hrs by propidium iodide staining based flow cytometry (reference value: 68.58%); type: functional
[27] = test system: MCF7; experiment: Cell cycle arrest in human MCF7 cells assessed as accumulation at G2 phase at 11.2 ug/ml after 48 hrs by propidium iodide staining based flow cytometry (reference value: 13.24%); type: functional
[28] = test system: MCF7; experiment: Cell cycle arrest in human MCF7 cells assessed as accumulation at S phase at 11.2 ug/ml after 48 hrs by propidium iodide staining based flow cytometry (reference value: 26.04%); type: functional
[29] = test system: MCF7; experiment: Cell cycle arrest in human MCF7 cells assessed as accumulation at G1 phase at 11.2 ug/ml after 48 hrs by propidium iodide staining based flow cytometry (reference value: 68.58%); type: functional

With `O=C1O[C@H]([C@@H](O)CO)C(O)=C1O` [ASCORBIC ACID] as the compound, how does the Activity [1] read?
Its Activity is 74.9 µMequiv.

And the Activity [2]?
Its Activity is 124 µMequiv.

And the Activity [3]?
The Activity was 216 µMequiv.

And the Activity [4]?
The Activity was 310 µMequiv.

What about the Activity [5] of the same compound?
The Activity was 397 µMequiv.

And the Activity [6]?
Its Activity is 484 µMequiv.

And the IC50 [7]?
Its IC50 is 9.6 µg/mL (≈ 54.5 µM).

Which results are given for `Nc1nc(N2CCN(Cc3ccccc3)CC2)sc1C(=O)c1cc2ccccc2oc1=O`?
IC50 [8]: 11.6 µg/mL (≈ 26 µM); IC50 [9]: 32 µg/mL (≈ 71.7 µM); IC50 [10]: 23.4 µg/mL (≈ 52.4 µM); Activity [1]: 88.5 µMequiv; Activity [2]: 134 µMequiv; Activity [3]: 198 µMequiv; Activity [4]: 226 µMequiv; Activity [5]: 229 µMequiv; Activity [6]: 444 µMequiv; IC50 [7]: 31.7 µg/mL (≈ 71 µM)

What does the source list for `Nc1nc(N2CCSCC2)sc1C(=O)c1cc2cc(Br)ccc2oc1=O`?
IC50 [8]: 12.5 µg/mL (≈ 27.6 µM); IC50 [9]: 29.7 µg/mL (≈ 65.7 µM); IC50 [10]: 44.5 µg/mL (≈ 98.4 µM); Activity [1]: 57 µMequiv; Activity [2]: 70.5 µMequiv; Activity [3]: 78.5 µMequiv; Activity [4]: 94.3 µMequiv; Activity [5]: 164 µMequiv; Activity [6]: 171 µMequiv; IC50 [7]: 27.7 µg/mL (≈ 61.2 µM)

For `Nc1nc(N2CCOCC2)sc1C(=O)c1cc2ccccc2oc1=O`, which IC50 [8] is on record?
The IC50 was 9.8 µg/mL (≈ 27.4 µM).

And the IC50 [9]?
Its IC50 is 34.8 µg/mL (≈ 97.4 µM).

What about the IC50 [10] of the same compound?
Its IC50 is 20.5 µg/mL (≈ 57.4 µM).

What about the Activity [1] of the same compound?
The Activity was 111 µMequiv.

What about the Activity [2] of the same compound?
The Activity was 142 µMequiv.

What about the Activity [3] of the same compound?
Its Activity is 205 µMequiv.

And the Activity [4]?
Its Activity is 345 µMequiv.

And the Activity [5]?
Its Activity is 384 µMequiv.

And the Activity [6]?
The Activity was 605 µMequiv.

And the IC50 [7]?
Its IC50 is 25.8 µg/mL (≈ 72.2 µM).

For `Nc1nc(N2CCOCC2)sc1C(=O)c1cc2cc(Br)ccc2oc1=O`, which IC50 [8] is on record?
Its IC50 is 14.6 µg/mL (≈ 33.5 µM).

And the IC50 [9]?
Its IC50 is 19.3 µg/mL (≈ 44.2 µM).

And the IC50 [10]?
The IC50 was 48.7 µg/mL (≈ 112 µM).

And the Activity [1]?
The Activity was 76.5 µMequiv.

And the Activity [2]?
The Activity was 84.3 µMequiv.

And the Activity [3]?
Its Activity is 110 µMequiv.

And the Activity [4]?
The Activity was 162 µMequiv.

What about the Activity [5] of the same compound?
The Activity was 212 µMequiv.

What about the Activity [6] of the same compound?
Its Activity is 248 µMequiv.

What about the IC50 [7] of the same compound?
The IC50 was 34.6 µg/mL (≈ 79.3 µM).

Which IC50 [8] does the source give for `Nc1nc(N2CCSCC2)sc1C(=O)c1cc2ccccc2oc1=O` here?
The IC50 was 7.5 µg/mL (≈ 20.1 µM).

And the IC50 [9]?
Its IC50 is 16.9 µg/mL (≈ 45.3 µM).

What about the IC50 [10] of the same compound?
Its IC50 is 13 µg/mL (≈ 34.8 µM).

What about the Activity [11] of the same compound?
The Activity was “Dose-dependent effect”.

What about the Activity [12] of the same compound?
The Activity was 54.1%.

And the Activity [13]?
The Activity was 4.65%.

What about the Activity [14] of the same compound?
The Activity was 19.2%.

And the Activity [15]?
Its Activity is 18.3%.

And the Activity [16]?
Its Activity is 51.5%.

And the Activity [17]?
Its Activity is 5.15%.

What about the Activity [18] of the same compound?
Its Activity is 19.2%.

What about the Activity [19] of the same compound?
Its Activity is 24.2%.

What about the Activity [20] of the same compound?
The Activity was 39.2%.

And the Activity [21]?
The Activity was 5.9%.

What about the Activity [22] of the same compound?
Its Activity is 41.7%.

And the Activity [23]?
Its Activity is 13.2%.

What about the Activity [24] of the same compound?
Its Activity is 8.28%.

And the Activity [25]?
The Activity was 16.79%.

And the Activity [26]?
Its Activity is 83.98%.

And the Activity [27]?
Its Activity is 6.44%.

And the Activity [28]?
The Activity was 9.08%.

What about the Activity [29] of the same compound?
Its Activity is 89.83%.

And the Activity [1]?
The Activity was 76.3 µMequiv.

What about the Activity [2] of the same compound?
The Activity was 86.3 µMequiv.

And the Activity [3]?
The Activity was 148 µMequiv.

And the Activity [4]?
The Activity was 266 µMequiv.

What about the Activity [5] of the same compound?
Its Activity is 455 µMequiv.

What about the Activity [6] of the same compound?
The Activity was 564 µMequiv.

And the IC50 [7]?
Its IC50 is 23.9 µg/mL (≈ 64 µM).

With `COc1cc([C@@H]2c3cc4c(cc3[C@@H](O[C@@H]3O[C@@H]5CO[C@@H](C)O[C@H]5[C@H](O)[C@H]3O)[C@H]3COC(=O)[C@H]23)OCO4)cc(OC)c1O` [ETOPOSIDE] as the compound, how does the IC50 [8] read?
The IC50 was 3.1 µg/mL (≈ 5.27 µM).

What about the IC50 [9] of the same compound?
The IC50 was 6.2 µg/mL (≈ 10.5 µM).

And the IC50 [10]?
The IC50 was 7.7 µg/mL (≈ 13.1 µM).
